Laboratory results reported in ChEMBL document CHEMBL3228025, “Synthesis and analgesic activities of some (4-substituted phenyl-1-piperazinyl)alkyl 2-aminobenzoates and 2-aminonicotinates” (J Med Chem, 1979).

How the values were obtained:
Rattus norvegicus = assay: Antiinflammatory activity in po dosed CD1 rat assessed as inhibition of carrageenan-induced paw edema administered 1 hr prior to carrageenan challenge measured after 3 hrs
Mus musculus [1] = assay: Analgesic activity in po dosed OF1 mouse assessed as dose required to double paw licking reaction time after 30 mins by hot plate test; type: functional; details: 0.5 h
Summary of the method: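 Male OF1 mice, 20 ± 2 g, given oral doses at several levels in 1% Tween 80 at 10 mL/kg, at least 10 per dose. After 30 min each mouse was placed on a metal plate at 56 °C and paw-licking latency was recorded. ED2 (dose doubling latency) was read graphically, with SEM and Dunnett's t versus controls.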

Mus musculus [2] = assay: Analgesic activity in po dosed CD1 mouse assessed as inhibition of acetic acid-induced writhing administered 30 mins prior to acetic acid challenge measured after 15 mins; type: functional
Summary of the method: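 Male CD1 mice, 20 ± 2 g, randomly grouped and dosed orally at several levels (10 mL/kg, 1% Tween 80 vehicle), with at least two groups of six per dose. After 30 min, 0.6% acetic acid was given ip at 10 mL/kg, and writhes were counted per group over 15 min. ED50 (dose halving writhes) was read graphically, with no SEM computed.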

[3] = Acute toxicity in po dosed CD1 mouse after 7 days; type: organism-based; details: in vivo
Summary of the method: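 Male CD1 mice, 20 ± 2 g, oral dosing at 10 mL/kg as an aqueous solution or suspension in 1% Tween 80 in distilled water. At least 10 animals per dose level, observed for 7 days. Oral LD50 calculated by the Litchfield–Wilcoxon method.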

Row | SMILES | ED40 (Rattus norvegicus) [mg/kg] | ED2 (Mus musculus [1]) [mg/kg] | ED50 (Mus musculus [2]) [mg/kg] | LD50 at 168 h [3] [mg/kg]
1 | O=C(OCCN1CCN(c2cccc(C(F)(F)F)c2)CC1)c1ccccc1Nc1ccnc2cc(OC(F)(F)F)ccc12 | 43 | 150 | 20 | 1500
2 | O=C(OCCN1CCN(c2cccc(OC(F)(F)F)c2)CC1)c1ccccc1Nc1ccnc2cc(Cl)ccc12 | 50 | > 300 | 120 | 4000
3 | O=C(OCCN1CCN(c2ccccc2)CC1)c1ccccc1Nc1ccnc2cc(Cl)ccc12 | 120 | 200 | 75 | 4250
4 | O=C(OCCN1CCN(c2cccc(Cl)c2)CC1)c1ccccc1Nc1ccnc2c(C(F)(F)F)cccc12 | 100 | > 300 | 18 | > 3000
5 | O=C(OCCN1CCN(c2ccccc2)CC1)c1ccccc1Nc1ccnc2c(Cl)cccc12 | 300 | > 250 | 80 | > 4000
6 | Cc1cc(Nc2ccccc2C(=O)OCCN2CCN(c3ccccc3)CC2)c2ccc(Cl)cc2n1 | > 200 | 300 | 110 | 4000
7 | CC(CN1CCN(c2ccccc2)CC1)OC(=O)c1ccccc1Nc1ccnc2cc(Cl)ccc12 (stereo not given) | 300 | 200 | 63 | > 2000
8 | O=C(OCCN1CCN(c2cccc(OC(F)(F)F)c2)CC1)c1ccccc1Nc1ccnc2cc(OC(F)(F)F)ccc12 | 75 | > 300 | 70 | 3500
9 | O=C(OCCN1CCN(c2cccc(Cl)c2)CC1)c1ccccc1Nc1ccnc2cc(C(F)(F)F)ccc12 | 30 | 150 | 9 | > 4000
10 | O=C(OCCN1CCN(c2cccc(SC(F)(F)F)c2)CC1)c1ccccc1Nc1ccnc2cc(C(F)(F)F)ccc12 | 30 | > 300 | 8 | 3750
11 | Cc1ccc(C)c(N2CCN(CCOC(=O)c3ccccc3Nc3ccnc4cc(Cl)ccc34)CC2)c1 | 120 | 300 | 22 | 4000
12 | Cc1ccc(Cl)cc1N1CCN(CCOC(=O)c2ccccc2Nc2ccnc3cc(Cl)ccc23)CC1 | 30 | > 300 | 15 | > 4000
13 | Cc1cccc(Nc2ccccc2C(=O)OCCN2CCN(c3ccccc3)CC2)c1C | > 50 | – | 90 | 4000
14 | O=C(OCCN1CCN(c2cccc(C(F)(F)F)c2)CC1)c1ccccc1Nc1ccnc2cc(Cl)ccc12 | 40 | 150 | 24 | –
15 | O=C(OCCCN1CCN(c2ccccc2)CC1)c1ccccc1Nc1ccnc2cc(Cl)ccc12 | 50 | 250 | 60 | 2000
16 | O=C(OCCN1CCN(c2ccccc2)CC1)c1ccccc1Nc1ccnc2cc(OC(F)(F)F)ccc12 | 40 | 300 | 24 | 1300
17 | O=C(OCCN1CCN(c2cccc(OC(F)(F)F)c2)CC1)c1ccccc1Nc1ccnc2cc(C(F)(F)F)ccc12 | 50 | > 300 | 20 | 3500
18 | O=C(OCCN1CCN(c2cccc(Cl)c2)CC1)c1ccccc1Nc1ccnc2cc(OC(F)(F)F)ccc12 | 85 | 300 | 20 | 4000
19 | O=C(OCCN1CCN(c2cc(C(F)(F)F)cc(C(F)(F)F)c2)CC1)c1ccccc1Nc1ccnc2cc(C(F)(F)F)ccc12 | 80 | > 300 | 20 | 4000
20 | O=C(OCCN1CCN(c2cccc(Cl)c2)CC1)c1ccccc1Nc1ccnc2cc(Cl)ccc12 | > 100 | 60 | 10 | 4000
21 | O=C(OCCN1CCN(c2cccc(Cl)c2)CC1)c1cccnc1Nc1cccc(SC(F)(F)F)c1 | > 300 | – | 100 | > 4000

Row | SMILES | ED40 (Rattus norvegicus) [mg/kg] | ED2 (Mus musculus [1]) [mg/kg] | ED50 (Mus musculus [2]) [mg/kg] | LD50 at 168 h [3] [mg/kg]
22 | O=C(OCCN1CCN(c2cccc(C(F)(F)F)c2)CC1)c1ccccc1Nc1ccnc2c(C(F)(F)F)cccc12 | 120 | 100 | 40 | > 3000
23 | O=C(OCCN1CCN(c2ccccc2)CC1)c1ccccc1Nc1ccnc2cc(C(F)(F)F)ccc12 | 40 | 300 | 30 | 2500
24 | COc1ccc(N2CCN(CCOC(=O)c3ccccc3Nc3ccnc4cc(Cl)ccc34)CC2)cc1 | 45 | > 300 | 200 | –
25 | O=C(OCCN1CCN(c2ccccc2)CC1)c1ccccc1Nc1ccnc2cc(SC(F)(F)F)ccc12 | 100 | 300 | 9 | –
26 | O=C(OCCN1CCN(c2ccccc2)CC1)c1ccccc1Nc1cccc(OC(F)(F)F)c1 | 150 | – | > 400 | 2000
27 | O=C(OCCN1CCN(c2cccc(C(F)(F)F)c2)CC1)c1cccnc1Nc1cccc(SC(F)(F)F)c1 | > 50 | – | 250 | > 4000
28 | O=C(OCCN1CCN(c2cccc(C(F)(F)F)c2)CC1)c1ccccc1Nc1cccc(SC(F)(F)F)c1 | > 50 | – | 300 | > 4000
29 | O=C(OCCN1CCN(c2cccc(SC(F)(F)F)c2)CC1)c1ccccc1Nc1ccnc2cc(Cl)ccc12 | 30 | 200 | 120 | 3000
30 | O=C(OCCN1CCN(c2ccccc2)CC1)c1ccccc1Nc1ccnc2c(C(F)(F)F)cccc12 | 64 | > 300 | 35 | 3000
31 | O=C(OCCN1CCN(c2cccc(SC(F)(F)F)c2)CC1)c1ccccc1Nc1ccnc2cc(SC(F)(F)F)ccc12 | 180 | 200 | 60 | –
32 | Cc1c(N(C)C)c(=O)n(-c2ccccc2)n1C [AMINOPYRINE] | 60 | 250 | 40 | 800
33 | O=C(OCCN1CCN(c2cccc(Cl)c2)CC1)c1ccccc1Nc1cccc(SC(F)(F)F)c1 | > 50 | – | > 400 | 2000
34 | O=C(OCC(O)CO)c1ccccc1Nc1ccnc2cc(Cl)ccc12 (stereo not given) [GLAFENINE] | 30 | > 600 | 56 | –
35 | Cc1ccc(Cl)cc1N1CCN(CCOC(=O)c2ccccc2Nc2ccnc3cc(C(F)(F)F)ccc23)CC1 | 65 | > 300 | 20 | 3000
36 | O=C(OCCN1CCN(c2cccc(C(F)(F)F)c2)CC1)c1ccccc1Nc1ccnc2cc(C(F)(F)F)ccc12 [ANTRAFENINE] | 40 | 30 | 6 | 4000
37 | O=C(OCCN1CCN(c2ccccc2)CC1)c1ccccc1Nc1cccc(C(F)(F)F)c1 | 100 | – | 400 | > 2000
38 | O=C(OCCN1CCN(c2cccc(SC(F)(F)F)c2)CC1)c1ccccc1Nc1ccnc2c(C(F)(F)F)cccc12 | > 100 | 200 | 6 | > 3000
39 | Cc1c(Cl)cccc1Nc1ncccc1C(=O)OCCN1CCN(c2cccc(C(F)(F)F)c2)CC1 | > 100 | – | 200 | > 4000
40 | O=C(OCCN1CCN(c2ccc(Cl)cc2)CC1)c1ccccc1Nc1ccnc2cc(Cl)ccc12 | 100 | > 300 | 80 | > 2000
41 | O=C(O)c1ccccc1Nc1ccnc2cc(C(F)(F)F)ccc12 | – | > 600 | 18 | 1000
